# Measured values pooled from the literature.
# RPS6KA6: Ribosomal protein S6 kinase alpha-6 (RPS6KA6, Homo sapiens, UniProt Q9UK32)
# RPS6KA6 N-terminal kinase domain: Ribosomal protein S6 kinase alpha-6, N-terminal kinase domain (RPS6KA6, Homo sapiens, UniProt Q9UK32)
# RPS6KA6 C-terminal kinase domain: Ribosomal protein S6 kinase alpha-6, C-terminal kinase domain (RPS6KA6, Homo sapiens, UniProt Q9UK32)
SMILES,target,test,conditions,endpoint,result
Cn1c2c(Cl)c(Cl)ccc2c2cc(N)[nH]c(=O)c21,RPS6KA6,"thermal stability, DSF",10 µM,ΔTm,3.3 °C
c1cnn2ncc(-c3ccnc(N4CCC45COC5)n3)c2c1,RPS6KA6 N-terminal kinase domain,"binding, competition with immobilised ligand",1 µM,remaining binding,58%
O=C(NS(=O)(=O)c1ccc(NCC2CCOCC2)c([N+](=O)[O-])c1)c1ccc(N2CCN(Cc3ccc(C(F)(F)F)cc3-c3ccc(Cl)cc3)CC2)cc1Oc1cnc2[nH]ccc2c1,RPS6KA6 N-terminal kinase domain,"cell-free assay, competition with immobilised ligand",1 µM,remaining binding,100%
Cc1cnc(NC2CCOCC2)nc1-n1cnc(C(=O)NC(CN)c2cc(F)cc(Cl)c2)c1 (stereo not shown),RPS6KA6,"enzyme activity, inhibitor, radiometric",1 µM,remaining activity,17%
CC/C(=N\NC(=O)NCc1cccc(O)c1)c1ccc(O)c(C)c1O,RPS6KA6,"enzyme activity, inhibitor",0.1 µM,inhibition,66.4%
Cc1nc(C2CCN(C(=O)c3ccc(OC(F)(F)F)cc3N)CC2)c2ncc(N3CCN(C)CC3)cc2n1,RPS6KA6 C-terminal kinase domain,"cell-free assay, competition with immobilised ligand",1 µM,remaining binding,100%
CN1CC(Oc2cnc(C#N)cc2-c2ccn3nc(NC(=O)C4CC4)cc3c2)C1,RPS6KA6,"enzyme activity, inhibitor",1 µM,inhibition,-4%
Nc1nc(Nc2ccc(S(N)(=O)=O)cc2)nn1C(=O)c1c(F)cccc1F,RPS6KA6,cell-free assay,0.5 µM,remaining signal,24.7%
Cn1nc(C(=O)NCc2ccc(C(=O)O)cc2)cc1-c1ccc2[nH]ccc2c1,RPS6KA6 C-terminal kinase domain,"cell-free assay, competition with immobilised ligand",0.1 µM,remaining binding,85%
Cc1sc(C(=O)NC2COC2)cc1-n1cc(NC(=O)Nc2c(F)cccc2Cl)cn1,RPS6KA6,"enzyme activity, inhibitor",10 µM,remaining activity,116%
COc1ccc(COc2ccc(Cc3cnc(N)nc3N)cc2OC)cc1,RPS6KA6,cell-free assay,0.5 µM,remaining signal,101%
COc1cc2ncnc(Nc3ccc(Oc4ccccc4)cc3C)c2cc1OC,RPS6KA6,"enzyme activity, inhibitor",1 µM,inhibition,7%
Cc1ccc(NC(=O)c2ccc(C)c(C(F)(F)F)c2)cc1C#Cc1nn(C2CCC(O)CC2)c2ncnc(N)c12 (stereo not shown),RPS6KA6,cell-free assay,10 µM,remaining signal,44%
CS(=O)(=O)N1CCCC(NC(=O)[C@H](CCC2CCCCC2)NC(=O)c2ccc(CNC(=O)c3cnc4ccccn34)cc2)C1 (stereo partly shown),RPS6KA6 N-terminal kinase domain,"cell-free assay, competition with immobilised ligand",0.1 µM,remaining binding,97%
CC(C)(O)[C@H]1CC[C@H](Nc2ccc3ncc(-c4cccc(C(F)(F)F)c4)n3n2)CC1,RPS6KA6,"enzyme activity, inhibitor",1 µM,remaining activity,91.7%
CNC(=O)c1cc(Oc2ccc(NC(=O)Nc3ccc(Cl)c(C(F)(F)F)c3)cc2)ccn1,RPS6KA6,"enzyme activity, inhibitor",0.3 µM,inhibition,-29%
Cc1ccc(C(=O)Nc2ccc(CN3CCN(C)CC3)c(C(F)(F)F)c2)cc1C#Cc1cnc2cccnn12,RPS6KA6,"enzyme activity, inhibitor",23.5 nM,remaining activity,93%
Nc1ncnc2occ(-c3ccc(NC(=O)Nc4cc(C(F)(F)F)ccc4F)cc3)c12,RPS6KA6 N-terminal kinase domain,"cell-free assay, inhibitor",20 µM,remaining signal,5.5%
CN1CCC2(CC1)NC(=O)c1c(c3ccc(Cl)c(Cl)c3n1C)C2C#N (racemic),RPS6KA6,"thermal stability, DSF",10 µM,ΔTm,0 °C
Cc1ccc(C(=O)NCc2ccsc2)cc1C#Cc1cn(C(C)C)c2ncnc(N)c12,RPS6KA6,"enzyme activity, inhibitor",1 µM,activity vs control,71%
Cn1c2c(c3ccc(Cl)c(Cl)c31)C(C#N)C1(CCOCC1)NC2=O (stereo not shown),RPS6KA6,"thermal stability, DSF",10 µM,ΔTm,0.1 °C
O=C(N[C@H]1CCCCC/C=C\C2C[C@@]2(C(=O)O)NC(=O)[C@@H]2C[C@@H](Oc3ccncc3)CN2C1=O)OC1CCCC1 (stereo partly shown),RPS6KA6 N-terminal kinase domain,"binding, competition with immobilised ligand",1 µM,remaining binding,60%
N#CCCc1ccc2c(c1)-c1[nH]c3ccc([N+](=O)[O-])cc3c1CC(=O)N2,RPS6KA6,cell-free assay,0.5 µM,remaining signal,13.4%
Cn1c2c(c3ccc(Cl)c(Cl)c31)C(C#N)C(C)(C)NC2=O (stereo not shown),RPS6KA6,"thermal stability, DSF",10 µM,ΔTm,2.6 °C
CC(C)(C)c1nc(-c2cccc(NS(=O)(=O)c3c(F)cccc3F)c2F)c(-c2ccnc(N)n2)s1,RPS6KA6,"enzyme activity, inhibitor, radiometric",1 µM,remaining activity,98%
N[C@@H]1CCN(c2nccc(-c3cnn4ncccc34)n2)C1,RPS6KA6 C-terminal kinase domain,"binding, competition with immobilised ligand",1 µM,remaining binding,100%
CCC(=N\O)/C(C)=C/c1ccc(F)cc1,RPS6KA6 C-terminal kinase domain,"cell-free assay, competition with immobilised ligand",1 µM,remaining binding,94%
CN(CCCC(F)(F)F)c1nccc(-c2cnn3ncccc23)n1,RPS6KA6 C-terminal kinase domain,"binding, competition with immobilised ligand",1 µM,remaining binding,100%
CN(C)c1ncnc(-c2ccc3nc(Nc4cc(CN5CCN(C(=O)CC(F)(F)F)CC5)ccn4)[nH]c3c2)c1Cl,RPS6KA6 C-terminal kinase domain,"cell-free assay, competition with immobilised ligand",1 µM,remaining binding,81%
C[C@@H]1CCN(c2nccc(-c3cnn4ncccc34)n2)C1,RPS6KA6 N-terminal kinase domain,"binding, competition with immobilised ligand",1 µM,remaining binding,71%
O=C1NC(=O)c2cc(Nc3ccc(F)cc3)c(Nc3ccc(F)cc3)cc21,RPS6KA6,cell-free assay,0.5 µM,remaining signal,97.4%
O=C(N1CCS(=O)(=O)CC1)N1C[C@H](c2ccc(OC(F)(F)F)cc2)C[C@H](c2nc(C3CC3)no2)C1,RPS6KA6 C-terminal kinase domain,"cell-free assay, competition with immobilised ligand",1 µM,remaining binding,100%
CCOc1cc(-c2nncn2C)ccc1Nc1ncc2cc(C)nc(NCC(C)(C)C)c2n1,RPS6KA6,"enzyme activity, inhibitor, FRET",1 µM,inhibition,24%
C[S+]([O-])c1ccc(-c2nc(-c3ccncc3)c(-c3ccc(F)cc3)[nH]2)cc1 (stereo not shown),RPS6KA6,cell-free assay,0.5 µM,remaining signal,110%
